Screens: PubChem, several laboratories
Shown are actives, neighbours in structure and some others; about 1.8% of the full set was active somewhere.
SKN-1 block: C. elegans SKN-1 inhibition; C. elegans VP596 Pgst-4::GFP/RFP ratio, acrylamide-induced, 24 h; inhibition, % at 21.8 µM; actives 0.49% (n = 360,000); AID 624304;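 active = interference check ratio from 0.5 to 1.5 plus GFP to RFP signal ratio inhibition reaching or exceeding a fixed threshold, cut at about 30% in these data, passing the limit was not always enough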
PREPL inhibitor: human PREPL enzyme inhibition | actives 0.68% (n = 320,000) | recombinant PREPL, fluorescence polarization activity-based probe | inhibition, % at 5.96 µM | AID 2751; in the data active = inhibition above about 43%;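 note: 0% = enzyme with DMSO and 100% = wells lacking enzyme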
Target sequence (Q4J6C6 whole entry, looked up): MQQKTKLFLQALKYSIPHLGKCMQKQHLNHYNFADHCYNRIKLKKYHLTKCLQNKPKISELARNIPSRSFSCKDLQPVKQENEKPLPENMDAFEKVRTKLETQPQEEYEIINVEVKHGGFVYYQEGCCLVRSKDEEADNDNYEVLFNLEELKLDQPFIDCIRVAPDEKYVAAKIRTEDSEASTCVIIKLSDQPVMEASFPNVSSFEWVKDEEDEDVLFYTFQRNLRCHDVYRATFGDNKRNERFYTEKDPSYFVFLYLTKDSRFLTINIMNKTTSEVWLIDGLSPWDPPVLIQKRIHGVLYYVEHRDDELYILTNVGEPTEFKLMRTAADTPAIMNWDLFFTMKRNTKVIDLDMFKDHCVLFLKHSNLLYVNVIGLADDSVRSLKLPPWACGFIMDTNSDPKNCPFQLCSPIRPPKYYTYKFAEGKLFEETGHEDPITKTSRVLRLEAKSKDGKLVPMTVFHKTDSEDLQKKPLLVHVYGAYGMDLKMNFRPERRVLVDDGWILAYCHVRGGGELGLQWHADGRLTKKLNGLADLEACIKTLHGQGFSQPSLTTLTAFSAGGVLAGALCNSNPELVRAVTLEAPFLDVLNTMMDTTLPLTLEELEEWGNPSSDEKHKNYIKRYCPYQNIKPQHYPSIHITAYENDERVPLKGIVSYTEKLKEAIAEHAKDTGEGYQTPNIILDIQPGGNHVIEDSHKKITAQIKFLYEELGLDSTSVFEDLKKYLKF
iPSC survival up: enhancers of human iPSC single-cell survival. hiPSC single-cell survival, ATPlite luminescence; 100% = ROCK inhibitor wells, 0% = DMSO. survival enhancement, % at 20 µM. actives 0.044% (n = 360,000). AID 602274; in the data active = survival enhancement above about 18%;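 note: cells exposed to compounds for 16 hours before the ATP read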
MT1-MMP act inh: MT1-MMP (human) activation inhibition; P50281; HT1080 RFP-PRO-GFP cells, GFP/RFP ratio fluorescence, overnight; percent of plate control window, DMSO zero; GFP/RFP ratio change, % at 20 µM; actives 0.061% (n = 360,000);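 active = GFP/RFP ratio change of at least 30% with cell ATP level not reduced by more than half and red fluorescence within 50% of control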
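Assay system: HT1080 RFP-PRO-GFP cells. Benchmarks: DMSO vehicle wells and RFP-L50D-GFP reporter cell wells. Times: overnight cell settling, then overnight compound exposure, 37 °C, 5% CO2. Compound: 20 µM single dose, 1% DMSO. Read-out basis: GFP/RFP fluorescence ratio.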
Tb MetRS inh: Trypanosoma brucei MetRS inhibition | actives 0.4% (n = 360,000) | inhibition, % at 11.9 µM | purified T. brucei MetRS, ATP depletion, Kinase-Glo luminescence;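 active = inhibition above a per-plate cutoff of the control wells' mean inhibition plus 3 SD, cut at about 5.5% in these data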;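 note: 0% = DMSO wells median and 100% = median of wells with control inhibitor compound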
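Material – parasite MetRS enzyme · Medium – HEPES-MgCl2-KCl buffer plus DTT, spermine, BSA, pyrophosphatase · Reagent – ATP, methionine and E. coli bulk tRNA substrates · Times – 15 min enzyme-compound preincubation, 2 h reaction, 10 min detection, 25 °C · Measured by – luminescence of leftover ATP · Evaluation – percent inhibition relative to median high and low control wells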
E coli Lon inh: E. coli protease La inhibition. purified E. coli Lon protease, fluorescence polarization. inhibition, % at 7.94 µM. actives 0.42% (n = 360,000). AID 602123; in the data active = inhibition above about 13%, passing the limit was not always enough;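 note: 0% = enzyme with probe and DMSO and 100% = no enzyme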
Numbers without * were called inactive.

`Clc1ccc(-n2c(SCc3nc4ccccc4[nH]3)nnc2-c2ccncc2)cc1` gave SKN-1 block 1, PREPL inhibitor 4, iPSC survival up -2, MT1-MMP act inh 13, Tb MetRS inh 6.7* and E coli Lon inh 6.
Screening O=C(CN1C(=O)c2ccc([N+](=O)[O-])cc2C1=O)NCCC1=CCCCC1 returned SKN-1 block 7, PREPL inhibitor 0, iPSC survival up 0, MT1-MMP act inh 4, Tb MetRS inh 0 and E coli Lon inh 4.
For O=C(/C=C/Nc1cccc(F)c1)c1ccco1 the results were SKN-1 block 35, PREPL inhibitor -9, iPSC survival up -2, MT1-MMP act inh 2, Tb MetRS inh -1 and E coli Lon inh 0.
`Cc1ccc(NC(=O)CSc2nnc(Cc3ccccc3)o2)cc1` gave SKN-1 block 8, PREPL inhibitor -7, iPSC survival up 0, MT1-MMP act inh 2, Tb MetRS inh 0 and E coli Lon inh -1.
`COc1ccc2c(c1)CC/C(=C/c1ccco1)C2=O` gave SKN-1 block 60*, PREPL inhibitor 10, iPSC survival up -2, MT1-MMP act inh 3, Tb MetRS inh 0 and E coli Lon inh -21.
For Cc1ccc(NC(=O)/C(=C\c2ccc([N+](=O)[O-])cc2)NC(=O)c2ccccc2)cc1 the results were SKN-1 block 8, PREPL inhibitor -3, iPSC survival up 58*, MT1-MMP act inh 1, Tb MetRS inh 0 and E coli Lon inh -6.
`O=C(CSc1ccc(C(F)(F)F)cc1[N+](=O)[O-])Nc1ccccc1` gave SKN-1 block 18, PREPL inhibitor 16, iPSC survival up 0, MT1-MMP act inh -1, Tb MetRS inh 7.6* and E coli Lon inh 37*.
Screening COc1ccccc1CN(Cc1cc2c(C)ccc(C)c2[nH]c1=O)Cc1nnnn1Cc1ccco1 returned SKN-1 block 37*, PREPL inhibitor -2, iPSC survival up -2, MT1-MMP act inh -14, Tb MetRS inh -1 and E coli Lon inh 2.
Screening COc1cc(OC)c(NC(=S)NCc2ccccc2)cc1Cl returned SKN-1 block 6, PREPL inhibitor 4, iPSC survival up 1, MT1-MMP act inh 3, Tb MetRS inh 0 and E coli Lon inh -5.
For COCCNC(=O)c1cnn2c1NC(c1ccco1)CC2C(F)(F)F (centres undefined) the results were SKN-1 block -7, PREPL inhibitor -4, iPSC survival up 0, MT1-MMP act inh -2, Tb MetRS inh -1 and E coli Lon inh 1.
`CCN(CC(=O)NCc1ccc(F)cc1)Cc1nc2cc(Cl)ccc2c(=O)[nH]1` gave SKN-1 block 65*, PREPL inhibitor 0, iPSC survival up 2, MT1-MMP act inh -7, Tb MetRS inh -1 and E coli Lon inh 6.
`Cc1ccc(Nc2nc(-c3ccccc3)c(CC(=O)O)s2)cc1` gave SKN-1 block 17, PREPL inhibitor 58*, iPSC survival up 0, MT1-MMP act inh -20, Tb MetRS inh 0 and E coli Lon inh -62.
For O=C(NCc1ccc2c(c1)OCO2)C(=O)NCC1OCCCN1S(=O)(=O)c1cc(F)ccc1F (centres undefined) the results were SKN-1 block -18, PREPL inhibitor -3, iPSC survival up 0, MT1-MMP act inh -1, Tb MetRS inh 0 and E coli Lon inh -4.
For CC(C)CSc1nc(N2CCOCC2)c2c(c1C#N)CC(C)(C)SC2 the results were SKN-1 block -27, PREPL inhibitor 15, iPSC survival up 10, MT1-MMP act inh -2, Tb MetRS inh -1 and E coli Lon inh -7.
Cc1cccc(Cn2c(Sc3nc(C)cs3)nc3c2c(=O)[nH]c(=O)n3C)c1 was read as SKN-1 block 40*, PREPL inhibitor -7, iPSC survival up 3, MT1-MMP act inh -6, Tb MetRS inh 0 and E coli Lon inh 1.
O=c1c2ccccc2c(=O)n(-c2ccccc2)n1-c1ccccc1 was read as SKN-1 block 0, iPSC survival up 2, MT1-MMP act inh 1, Tb MetRS inh 0 and E coli Lon inh -6.
For CN(C)CCCn1c(=S)[nH]c2ccccc2c1=O the results were SKN-1 block 12, PREPL inhibitor 0, iPSC survival up 1, MT1-MMP act inh -2, Tb MetRS inh -1 and E coli Lon inh -1.
For CCc1ccc(C2C(C#N)=C(N)C(C#N)(C#N)C3=CCC(C(C)(C)C)CC32)cc1 (centres undefined) the results were SKN-1 block 0, PREPL inhibitor 11, iPSC survival up 4, MT1-MMP act inh -48, Tb MetRS inh 0 and E coli Lon inh 26*.
`O=c1[nH]c(Cc2cccs2)nc2scc(-c3ccc(Cl)cc3)c12` gave SKN-1 block -4, PREPL inhibitor 55*, iPSC survival up 0, MT1-MMP act inh -1, Tb MetRS inh 0 and E coli Lon inh -11.
CC1=C(C(=O)N2CCCCCC2)CC(CC(=O)NCCc2ccccn2)C(=O)N1CCC1=CCCCC1 (centres undefined) was read as SKN-1 block -9, iPSC survival up -1, MT1-MMP act inh 4, Tb MetRS inh 0 and E coli Lon inh 4.
Screening O=C(O)c1cnc2ccccc2n1 returned SKN-1 block 37*, PREPL inhibitor 10, iPSC survival up 0, MT1-MMP act inh -4, Tb MetRS inh 0 and E coli Lon inh 13.
For Cc1ccc(C)c(NC(=O)c2cc3ccccc3o2)c1 the results were SKN-1 block 40*, iPSC survival up -1, MT1-MMP act inh -7, Tb MetRS inh 0 and E coli Lon inh -13.
`O=C(Nc1ccccc1Cl)N(Cc1nc2ccccc2c(=O)[nH]1)Cc1cccs1` gave SKN-1 block 13, PREPL inhibitor -1, iPSC survival up 5, MT1-MMP act inh 2, Tb MetRS inh -1 and E coli Lon inh 3.
O=c1[nH]c(Cc2ccccn2)nc2scc(-c3ccc(Cl)cc3)c12 was read as SKN-1 block 6, PREPL inhibitor -24, iPSC survival up 0, MT1-MMP act inh -15, Tb MetRS inh 0 and E coli Lon inh -6.
`CC(C)N=C(Nc1ccccc1)c1cccnc1` gave SKN-1 block 14, PREPL inhibitor 20, iPSC survival up -1, MT1-MMP act inh 0, Tb MetRS inh 0 and E coli Lon inh 7.
Screening O=c1oc2c(O)c(O)cc3c(=O)oc4c(O)c(O)cc1c4c23 returned SKN-1 block -17, PREPL inhibitor 54*, iPSC survival up 1, MT1-MMP act inh -2, Tb MetRS inh 0 and E coli Lon inh -6.
Screening O=c1cc2oc3cc(O)c(O)cc3c(-c3ccccc3O)c-2cc1O returned SKN-1 block 71, iPSC survival up 0, MT1-MMP act inh 5, Tb MetRS inh 1 and E coli Lon inh 92*.
Screening CCOC(=O)CCCCCC(=O)Nc1ccc2c(c1)C(=O)N([C@@H](C)CO)C[C@H](C)[C@H](CN(C)C(=O)Nc1ccc(F)cc1)OCCCC[C@H](C)O2 returned SKN-1 block 11, iPSC survival up -2, MT1-MMP act inh 0, Tb MetRS inh -1 and E coli Lon inh -13.
For CCOC(=O)c1c(-c2cc(OC)c(OC)c(OC)c2)csc1N the results were SKN-1 block 8, iPSC survival up 21*, MT1-MMP act inh 0, Tb MetRS inh 0 and E coli Lon inh -12.
